Screens deposited in PubChem BioAssay by The Scripps Research Institute Molecular Screening Center.
5HT1E antag – blocks the human 5-HT1E serotonin receptor. P28566. AID 571. inhibition, % at 6 µM. CHO 5-HT1E Ga15 NFAT-bla reporter, FRET, antagonist. 65,000 compounds, 0.99% hits;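 active = inhibition above a set limit, the mean inhibition across every tested compound plus 3 SD, cut at about 29% in these data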;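 note: signal is the 460 over 535 nm emission ratio of beta-lactamase substrate; 0% = agonist plus DMSO wells and 100% = wells without agonist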
Target sequence (P28566 whole entry, looked up): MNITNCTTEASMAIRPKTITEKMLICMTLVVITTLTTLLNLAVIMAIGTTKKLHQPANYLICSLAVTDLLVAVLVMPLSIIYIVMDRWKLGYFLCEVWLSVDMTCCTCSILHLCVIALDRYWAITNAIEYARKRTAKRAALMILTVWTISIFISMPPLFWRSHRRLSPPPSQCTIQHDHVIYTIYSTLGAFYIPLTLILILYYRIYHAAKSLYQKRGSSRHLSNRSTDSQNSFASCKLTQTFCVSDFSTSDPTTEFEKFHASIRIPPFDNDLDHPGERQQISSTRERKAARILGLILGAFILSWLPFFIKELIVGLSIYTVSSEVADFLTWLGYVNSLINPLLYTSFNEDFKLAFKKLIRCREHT
5HT1a antag – blocks the human serotonin 5-HT1a receptor. P08908. CHO 5-HT1a Ga15 NFAT-bla reporter, antagonist mode. inhibition, % at 10 µM. 62,000 compounds, 0.68% hits. AID 612;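 active = inhibition above the mean of all tested compounds plus 3 SD, cut at about 43% in these data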;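 note: receptor stimulated by 5-CT agonist at 100 nM near EC80; beta-lactamase reporter measured by ratiometric fluorescence of a cleavable substrate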
HEK293 NFkB inh – lowers PMA/ionomycin-induced NF-kB signal in HEK293 cells; HEK-293 NF-kB luciferase reporter, luminescence; inhibition, % at 3 µM; 62,000 compounds, 0.21% hits; AID 465;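 active = inhibition above the mean of all tested compounds plus 3 SD, cut at about 40% in these data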;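 note: 0% = stimulated DMSO wells and 100% = 10 µM reference inhibitor 5653914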
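System: NF-kB luciferase reporter HEK-293 cells | Replication: Single test | Control set: DMSO vs reference inhibitor | Evaluation: % inhibition | Schedule: 1 h pretreatment, 16 h stimulation, 37 °C | Probe or stimulus: PMA with ionomycin | Compound dosing: One dose, 3 µM | Detection: Luciferase luminescence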
5HT1E ag – agonists of human 5-HT1E serotonin receptor; P28566; AID 574; CHO 5-HT1E Ga15 NFAT-bla reporter, FRET; 0% DMSO wells, 100% control agonist wells; 65,000 compounds, 0.69% hits; activation, % at 6 µM;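 active = activation above a set limit, the screen-wide mean activation plus 3 SD, cut at about 8.5% in these data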;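 note: 100% = positive control agonist at 1 µM giving full maximal response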
HTR1A agonist – 5-HT1a (human) receptor agonism | 65,000 compounds, 0.56% hits | P08908 | CHO 5-HT1a Ga15 NFAT-bla reporter, FRET ratio; 0% basal, 100% maximal reference agonist | activation, % at 10 µM;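 active = activation above the screen-wide mean activation plus 3 SD, cut at about 19% in these data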;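 note: 0% = DMSO wells and 100% = 5-CT at EC100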
Numbers without * were called inactive; . = no result given. Most compounds without a hit are left out; they make up all but 2.6% or so of the library.

SMILES	5HT1E antag	5HT1a antag	HEK293 NFkB inh	5HT1E ag	HTR1A agonist
Cc1cc(C(=O)OCC(=O)N2CCN(c3ccccc3)CC2)c2ccccc2n1	-0.6	-6.2	2.1	1.0	6.5
COc1cccc2cc(C(=O)N3CCc4ccccc43)c(=O)oc12	-7.6	-12.2	-4.9	-0.6	-4.4
CCOC(=O)C1CCN(Cc2ccc(O)c3ncccc23)CC1	25.9	7.8	8.6	-0.7	-3.0
COc1ccc(C(=O)NC(=O)Nc2cc(C)ccn2)cc1	12.3	14.3	58.9*	-0.7	-1.8
CS(=O)(=O)c1nc(-c2ccccc2)cc(C(F)(F)F)n1	64.5*	110.3*	-4.3	2.9	-9.2
COc1ccc(C2N(c3ccc(F)cc3)C(=O)C3CCCN32)cc1 (configuration not stated)	87.8*	15.5	5.9	0.2	-6.1
O=C(NC(NCCCN1CCOCC1)(C(F)(F)F)C(F)(F)F)C1CCCCC1	-2.0	2.2	2.3	0.6	-2.6
O=C1C(=C2CCCCC2)SC(=S)N1Cc1ccco1	10.6	18.9	10.8	-0.2	-2.6
COc1ccc(-c2nn3c(-c4ccncc4)nnc3s2)cc1OC	4.2	5.8	4.2	-0.9	1.5
Cc1cc(C(F)(F)F)nc(Nc2nc(C)c3ccccc3n2)n1	-0.4	-5.0	14.8	-1.1	-2.0
O=C(NC1CCCC1)NS(=O)(=O)c1ccccc1Cl	-13.5	-14.0	13.6	0.4	1.4
Cn1c(C2=C(O)CN(c3ccc4c(c3)OCCO4)C2=N)nc2ccccc21	-2.9	-2.3	0.2	-1.4	-1.9
Cc1cc(C(=O)NCc2cccnc2)cs1	8.7	0.4	7.5	-0.5	31.3*
O=C(CCN1CCCC1Cc1ccccc1)c1ccc2c(c1)OCCO2 (configuration not stated)	16.1	.	.	8.9*	-0.8
COc1ccc(Nc2nc(N)nc(CSc3n[nH]c(-c4ccccc4)n3)n2)cc1	42.1*	2.5	-13.6	-1.0	0.5
CCOC(=O)c1cc2c(=O)n3ccccc3nc2n(CCCOC)c1=NC(C)=O	0.5	-45.0	9.6	6.9	22.7*
CCC(C(=O)NC1CCCC1)N(Cc1ccco1)C(=O)Cn1nnc(-c2ccc(C)cc2)n1 (configuration not stated)	4.9	19.3	24.4	9.0*	-1.6
CCOc1cc(S(=O)(=O)N2CCOCC2)ccc1F	-2.3	-13.3	11.2	-0.3	4.5
CCCn1c(=NC(=O)c2ccco2)c(C(=O)OCC)cc2c(=O)n3ccccc3nc21	2.3	21.7	14.6	2.7	6.8
OC(CNCCc1ccc(Cl)cc1)COCc1ccco1 (configuration not stated)	3.8	4.4	9.6	9.5*	0.0
Cc1cccnc1NCc1ccc(O)c2ncccc12	51.1*	11.8	13.1	0.8	0.4
CCOC(=O)C1(c2nc(N)cs2)COC(=O)C1 (configuration not stated)	-8.0	.	.	0.0	1.6
Nc1nc(CSc2n[nH]c(-c3ccccc3)n2)nc(Nc2ccccc2)n1	29.5*	-11.1	-11.0	0.5	1.5
COCCNC(=O)CSc1nc2ccccc2c(=O)n1CCCC(=O)NCc1ccccc1	-8.2	-4.0	13.7	-0.6	26.4*
Cc1ccc(-n2ncc3c(N4CCCC4)ncnc32)c(C)c1	13.0	.	.	-0.1	0.4
SMILES	5HT1E antag	5HT1a antag	HEK293 NFkB inh	5HT1E ag	HTR1A agonist
CCOC(=O)N1CCC(NC(=O)c2ccc(CS(=O)(=O)c3c(Cl)cccc3Cl)o2)CC1	-3.5	-2.7	15.7	1.8	-0.3
Cc1cc(SCC#N)n2nc(C)c(-c3ccccc3)c2n1	57.1*	2.1	12.5	-0.4	0.3
c1ccc(-c2nnc3n2N=C(c2ccc4c(c2)OCO4)CS3)nc1	2.1	.	.	-0.8	-1.0
O=C(Nc1ccc(-c2nc3ncccc3o2)cc1)c1ccc(Br)o1	62.0*	8.8	0.5	1.4	-2.1
CC1(C)CC(=O)C(C=Nc2ccc3[nH]ncc3c2)=C(O)C1	18.4	17.4	23.7	0.2	-2.8
COc1ccccc1C(=O)N1CCc2ccccc21	-1.2	7.4	0.9	20.4*	-4.2
O=C(NCc1cccnc1)c1ccc(Cl)c(Cl)c1	-7.4	-7.3	4.5	0.4	1.1
Cc1ccc(-n2nc3c(c2NC(=O)c2c(-c4ccccc4Cl)noc2C)CS(=O)(=O)C3)c(C)c1	5.7	14.5	11.7	-0.5	1.7
Cc1ccc(-c2csc3ncnc(-n4nc(C)cc4N)c23)cc1	-8.2	-4.4	11.2	8.7*	-1.2
COc1ccc(OC)c(NC(=O)C2CCCCC2C(=O)O)c1 (configuration not stated)	-4.8	-11.9	6.4	15.1*	-0.4
CCCCCOC(=O)c1[nH]c2c(c1C)C(=O)CC(c1ccco1)C2 (configuration not stated)	82.5*	66.3*	38.5	-1.3	1.4
O=C(c1cccs1)N1CCN(C/C=C/c2ccccc2)CC1	-6.8	-3.8	-1.3	-0.4	-0.6
COc1ccc(N2C(=O)CC(Sc3nnc(-c4ccccc4)o3)C2=O)cc1 (configuration not stated)	-4.8	46.7*	6.5	-0.4	-3.0
CCOc1ccccc1CN(CCc1ccc2c(c1)OCO2)Cc1ccccn1	1.9	48.4*	-2.5	-0.7	0.9
O=C(NCc1cccs1)c1nc2c(nnn2Cc2ccccc2Cl)c(=O)[nH]1	-3.2	-15.1	53.1*	0.0	0.4
CC(C)N1CC=C2C(C#N)=C(N)C(C#N)(C#N)C(c3ccccc3)C2C1 (configuration not stated)	1.6	.	.	3.8	25.8*
CC(C)Oc1ccc(C(=O)Nc2ccc(N3CCCC3)cc2)cc1	-12.5	2.9	5.7	2.1	50.4*
O=C(Nc1ccc(OC(F)F)c(Cl)c1)Nc1ccc2c(c1)OCO2	8.7	60.7*	3.0	-0.3	-1.9
CCC(NC(=O)Nc1nnc(C(F)(F)F)s1)(C(F)(F)F)C(F)(F)F	66.0*	.	.	-0.6	-0.7
CCOc1cc(C(=O)Nc2ccc3c(c2)OCO3)ccc1OC(F)F	26.2	9.0	14.5	-0.3	5.7
COc1cccc(NC(=O)N2CCC(N3CCCCC3)CC2)c1	6.8	-1.6	17.2	-0.5	-2.9
COC(=O)c1cn(C(=O)c2ccco2)c2ccccc12	-5.2	-5.2	17.6	0.5	-1.5
CCOc1ccc2cc(S(=O)(=O)N3CCOCC3)ccc2c1	-6.2	-9.3	5.6	8.7*	2.0
Cc1ccc(C)c(N2CCN(CC(=O)Nc3ccc4[nH]c(=O)[nH]c4c3)CC2)c1	-8.9	7.7	0.8	22.7*	-0.5
